Source: PubChem BioAssay
A selection: hits, their analogues and other compounds. The true share with any hit is near 2.1%.
APJ antag – antagonists of human apelin receptor APJ, primary screen, CHO-K1 cells, beta-arrestin complementation, luminescence; P35414; inhibition, % at 20 µM; hit rate 0.32% among 330,000; AID 2521, 2010;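 active = inhibition above about 40% at 20 µM, limit read from the data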;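 note: cells challenged with 10 nM apelin-13 agonist together with compound; plate controls were apelin-13 plus DMSO wells for no effect and DMSO wells lacking apelin-13 for full effect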
EBI2 antag – EBI2 receptor antagonists, beta-arrestin recruitment, primary screen, cell-based, luminescence, 7a,25-OHC stimulation, uHTS | inhibition, % at 5 µM | 7a,25-OHC stimulated | hit rate 0.81% among 360,000; in the data active = inhibition above about 38%;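 note: enzyme fragment complementation signal reports receptor beta-arrestin coupling in cells; 0% = agonist plus DMSO wells and 100% = wells without agonist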
HTR2A ag – mouse Htr2a agonists via beta-arrestin recruitment, primary screen, cell-based, luminescence; AID 624169, 2012; activation, % at 7.6 µM; CHO-K1 mHTR2A beta-arrestin complementation; percent of 30 µM serotonin response; 5-hydroxytryptamine receptor 2A (Mus musculus), P35363; hit rate 0.66% among 360,000;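 active = activation above a run cutoff, the mean activation of all tested compounds plus 3 SD, cut at about 14% in these data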;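 note: 0% = plate median of compound wells and 100% = 30 µM serotonin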
Target sequence (P35363 whole entry, looked up): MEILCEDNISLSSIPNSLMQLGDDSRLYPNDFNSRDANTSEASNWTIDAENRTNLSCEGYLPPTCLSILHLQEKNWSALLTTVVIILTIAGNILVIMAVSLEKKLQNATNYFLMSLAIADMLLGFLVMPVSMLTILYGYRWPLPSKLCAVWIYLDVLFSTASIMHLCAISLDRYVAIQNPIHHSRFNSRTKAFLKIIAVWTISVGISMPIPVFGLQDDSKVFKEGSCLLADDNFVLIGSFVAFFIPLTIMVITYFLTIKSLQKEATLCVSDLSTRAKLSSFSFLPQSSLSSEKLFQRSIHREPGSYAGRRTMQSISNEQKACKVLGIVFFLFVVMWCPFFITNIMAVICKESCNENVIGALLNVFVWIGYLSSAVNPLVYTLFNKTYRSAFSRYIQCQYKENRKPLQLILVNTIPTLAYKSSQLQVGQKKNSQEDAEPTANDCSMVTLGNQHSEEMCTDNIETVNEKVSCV
CXCR6 inh – CXCR6 receptor inhibitors, primary screen, cell-based, beta-arrestin, luminescence, CHO-K1 PathHunter, 1536-well; inhibition, % at 20 µM; C-X-C chemokine receptor type 6 (Homo sapiens), O00574; AID 602244, 2012; hit rate 0.36% among 360,000; in the data active = inhibition above about 34%, passing the limit was not always enough;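 note: antagonist mode with CXCL16 agonist at 10 nM final; 0% = 10 nM CXCL16 with DMSO and 100% = unstimulated wells without agonist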
CCR6 antag – CCR6 receptor antagonists, primary screen, cell-based, CHO-K1, luminescence, beta-arrestin, uHTS | C-C chemokine receptor type 6 (Homo sapiens), P51684 | CHO-K1 CCR6 PathHunter beta-arrestin, CCL20-stimulated | inhibition, % at 20 µM | hit rate 0.49% among 340,000 | AID 493098, 2011;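 active = compounds whose inhibition of the agonist-driven luminescence signal at 20 µM reaches about 50%, limit read from the data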;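 note: cells stimulated with CCL20 at 14 nM final; plate controls were DMSO with CCL20 for no effect and DMSO without agonist for full effect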
APJ ag – agonists of human apelin receptor APJ, primary screen, CHO-K1 cells, PathHunter beta-arrestin, luminescence. P35414. 0% DMSO wells, 100% apelin. activation, % at 20 µM. hit rate 0.11% among 330,000. AID 2520, 2010;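 active = activation more than six SD over the plate average, tested at 20 µM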;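 note: 0% = DMSO alone and 100% = apelin-13 at 10 nM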
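Assay system: CHO-K1 cells stably expressing ProLink-tagged human APJ and arrestin–beta-gal acceptor. Compound dosing: 20 µM single point, 1% DMSO. Times: 16-18 h seeding, 90 min dark compound exposure, 60 min detection. Detection: beta-gal luminescence. Evaluation: APJ–arrestin association signal. Controls: negative DMSO alone, positive Apelin-13 at 10 nM.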
EBI2 antag conf – EBI2 antagonist hit retest, beta-arrestin, confirmation, cell-based, single concentration, luminescence, 7a,25-OHC stimulation. shares compounds with EBI2 antag. 7a,25-OHC antagonism. inhibition, % at 5 µM. hit rate 29% among 2,400;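 active = inhibition of at least 50%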
EBI2 ag – EBI2 agonist activity of antagonist hits, confirmation, counter-screen for EBI2 antagonist project, cell-based, single concentration, agonist mode, luminescence; shares compounds with EBI2 antag; EBI2-expressing cells, 60 min; 0% vehicle, 100% 7α,25-dihydroxycholesterol control; activation, % at 5 µM; 2,400 tested, under 10 active; AID 652000, 2013;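 active = activation of at least 50%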
bGal counter – E. coli beta-galactosidase enzyme inhibition, confirmation, counter-screen for EBI2 antagonist project, biochemical, luminescence, single concentration; shares compounds with EBI2 antag; purified beta-galactosidase, luminescent Galacton Star, 15 min; inhibition, % at 5 µM; hit rate 1% among 2,400;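 active = replicate-average signal at least 3 plate SD below neutral wells, shown as high inhibition, flagging enzyme-inhibiting false positives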;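 note: 0% = DMSO wells with enzyme and 100% = wells lacking enzyme; higher means stronger loss of beta-gal luminescence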
* marks the source's active call; other numbers are inactive results; nt = no result given.

SMILES	APJ antag	EBI2 antag	HTR2A ag	CXCR6 inh	CCR6 antag	APJ ag	EBI2 antag conf	EBI2 ag	bGal counter
O=C(/C=C/c1cccc([N+](=O)[O-])c1)N1CCN(S(=O)(=O)c2cccs2)CC1	-6.5	47.1*	2.7	0.7	7.1	-0.9	41.2	0.3	6.8
Cc1cc(C)n2nc(C(=O)OCC(=O)Nc3ccc(F)cc3F)nc2n1	-32.3	-6.6	-3.0	-7.2	0.3	3.3	nt	nt	nt
CCOc1ccccc1NC(=O)CSc1nc2c(c(=O)n(C)c(=O)n2C)n1C	8.9	1.2	4.2	-5.9	12.4	1.2	nt	nt	nt
CSc1nc2sc(-c3ccccc3)cc2c(=O)n1N	-13.0	-3.9	-1.2	3.3	0.2	-5.8	nt	nt	nt
O=C(CSC1CN(C(c2ccccc2)c2ccccc2)C1)N/N=C/c1ccccc1	-4.4	48.9*	8.3	11.0	16.1	-4.0	34.6	-0.8	-10.0
Cc1cccc(NC(=O)CCNC(=O)c2ccc(Br)cc2)c1C	nt	-5.7	-2.0	5.7	16.4	nt	nt	nt	nt
N#Cc1nc(COc2ccc(F)cc2)oc1N1CCC(Cc2ccccc2)CC1	14.1	60.1*	3.7	10.1	11.3	-3.4	14.3	-0.1	0.3
COCC(=O)N1CCC(Oc2ccc(C(=O)N3CCCCC3COC)cc2)CC1 (stereo unspecified)	-3.6	-6.5	-0.8	-9.3	-0.1	6.6	nt	nt	nt
Cc1ccc(C(=O)CC(=O)c2ccc(C(C)(C)C)cc2)cc1	-1.8	16.5	-1.0	-5.7	21.9	-2.6	nt	nt	nt
Cc1nn(-c2ccccc2)c(C)c1C(=O)OC(C)C(=O)Nc1ccc(C(N)=O)cc1 (stereo unspecified)	2.1	0.8	-3.7	1.3	4.6	-3.3	nt	nt	nt
CC(C)(C)c1csc(NC(=O)Nc2ccccc2)n1	-22.8	42.7*	-5.3	-4.4	-1.6	0.9	31.7	-1.2	-10.0
O=C(NCc1ccccc1)c1cc(C2COCCN2C(=O)c2ccccc2)on1 (stereo unspecified)	nt	4.1	-2.7	-6.4	nt	nt	nt	nt	nt
O=C1CNC(=S)N1c1nc(-c2ccccc2)cs1	2.7	-12.3	1.5	18.7	30.2	-4.0	nt	nt	nt
CN(C)S(=O)(=O)c1ccc2c(c1)C(=O)c1cc(S(=O)(=O)N(C)C)ccc1CC2	-5.0	12.3	-3.5	1.8	14.4	1.3	nt	nt	nt
Cc1cccc(NC(=O)CSc2nnc(NC(=O)c3ccco3)s2)c1	9.3	6.1	-1.6	-3.9	-3.7	-2.8	nt	nt	nt
Cc1onc(-c2ccccc2Cl)c1C(=O)N1C=CC(C(F)(F)F)=NCC1	13.5	-7.9	-2.1	10.3	4.2	-4.8	nt	nt	nt
CCOc1ccc(CN(C)C(=O)c2ccc3c(c2)NC(=O)C(C)S3)cc1OC (stereo unspecified)	-0.7	-1.2	-5.9	-13.9	3.9	-1.3	nt	nt	nt
O=C(COc1ccc(Br)cc1)Nc1ccc(S(=O)(=O)Nc2ccccn2)cc1	-7.5	43.5*	-2.6	2.4	3.5	2.2	25.4	-0.9	-10.3
CC(=O)c1cc2c(cc1NC(=O)CCn1cnnn1)OCO2	24.9	-8.4	8.4	-7.2	6.2	-0.5	nt	nt	nt
CCCCC(C(=O)NC1CCCC1)N(C(=O)c1snc(C(N)=O)c1N)c1ccc(C)cc1 (stereo unspecified)	11.7	50.0*	-3.5	10.9	11.0	2.2	48.8	-0.3	5.5
Cc1cc(C(=O)c2ccccc2)cc(C)c1O	nt	0.5	0.4	9.9	8.8	nt	nt	nt	nt
Cc1ccc(OCCNC(=O)c2cccc(Oc3ccc(C(F)(F)F)cc3[N+](=O)[O-])c2)cc1	8.2	40.4*	-0.9	-6.8	-0.8	-1.5	25.3	0.3	1.3
S=C(N/N=C/c1ccccc1Cl)Nc1ccccc1	33.0	43.1*	3.7	12.4	32.0	-3.3	37.5	0.8	4.1
COc1ccc(-c2cc(C3CCN(Cc4cccc(C(F)(F)F)c4)CC3)[nH]n2)cc1	-5.3	54.8*	-1.4	3.3	-22.2	1.2	31.4	-0.3	8.6
CC(=O)Nc1ccc(N(C(=O)c2ccccn2)C(C(=O)NC2CCCCC2)c2ccc(F)cc2)cc1 (stereo unspecified)	1.8	-2.3	1.7	3.6	14.6	-2.2	nt	nt	nt
SMILES	APJ antag	EBI2 antag	HTR2A ag	CXCR6 inh	CCR6 antag	APJ ag	EBI2 antag conf	EBI2 ag	bGal counter
N#Cc1ccc(OCC(O)CN2CCN(c3ncc(C(F)(F)F)cc3Cl)CC2)cc1 (stereo unspecified)	-7.8	48.4*	-3.5	-12.3	11.6	-4.0	32.4	-1.2	-16.2
CCOC(=O)c1sc2nc(C)nc(NCc3ccc(F)cc3)c2c1C	-9.0	45.0*	4.0	4.3	1.9	0.7	42.6	-0.1	-0.7
CCOc1cc(C=O)ccc1OS(=O)(=O)c1ccc(NC(C)=O)cc1	2.2	-4.1	-0.1	2.6	0.1	1.7	nt	nt	nt
COc1ccc(-n2nnnc2C(C2CC2)N2CCN(C/C=C/c3ccccc3)CC2)cc1 (stereo unspecified)	nt	18.7	9.7	2.7	nt	nt	nt	nt	nt
O=C1CC(c2ccccc2)CC2=C1C=Nc1ccccc1N2 (stereo unspecified)	14.8	52.6*	3.7	8.1	-8.2	2.5	20.6	0.9	1.4
O=C(Cn1ccccc1=S)c1ccc(Cl)c(Cl)c1	7.9	2.9	-0.8	7.7	15.8	-2.5	nt	nt	nt
COc1ccc(N2C(=O)NC(NS(=O)(=O)c3ccc(NC(C)=O)cc3)(C(F)(F)F)C2=O)cc1 (stereo unspecified)	-50.6	-7.0	4.2	-7.8	6.4	-1.1	nt	nt	nt
CC(=O)N1CCN(C(=O)c2cc3ccccc3o2)CC1	-4.1	6.3	-0.9	-12.8	4.6	-0.3	nt	nt	nt
